# Results gathered from unrelated publications.
Compound,tested on,read-out,method,tested at,setting,measurement,value
Cn1nnc2c(C(N)=O)ncn2c1=O,MGC-803,cell growth or viability,,,,EC50,356 µM
CCCN(O)N=Nc1ccc(S(=O)(=O)Nc2cc(C)on2)cc1,,DPPH scavenging,absorbance,180 µg/mL,,inhibition,22.8%
COc1ccc(-c2ccc(-c3ccc(C(=N)N)nc3)s2)cc1,786-0,cell growth or viability,,,,GI50,1.88 µM
O=C1O[C@H]([C@@H](O)CO)C(O)=C1O,,DPPH scavenging,absorbance,160 µM,,inhibition,70.9%
CCN(O)N=Nc1ccc(S(=O)(=O)Nc2onc(C)c2C)cc1,,DPPH scavenging,absorbance,120 µg/mL,,inhibition,22.5%
O=C1O[C@H]([C@@H](O)CO)C(O)=C1O,,DPPH scavenging,,100 µg/mL,,inhibition,81.3%
CNC(=O)c1cc(Oc2ccc(NC(=O)Nc3ccc(Cl)c(C(F)(F)F)c3)cc2)ccn1,Salmonella,microbial growth,,,clinical isolate,MIC,> 100 µM
COc1cc(C=Cc2cc(-c3ccccc3)nc(O)n2)ccc1O,,DPPH scavenging,,50 µg/mL,,inhibition,61.6%
Cc1cccc(N(O)N=Nc2ccc(S(=O)(=O)Nc3cc(C)on3)cc2)c1,,DPPH scavenging,absorbance,180 µg/mL,,inhibition,34.7%
C[C@@H](O)[C@H]1C(=O)N2C(C(=O)O)=C(S[C@@H]3CN[C@H](C(=O)N(C)C)C3)[C@H](C)[C@H]12,Serratia fonticola,microbial growth,broth dilution,,clinical isolate,MIC,32 µg/mL
COc1cc(C=CC(=O)CC(c2ccc([N+](=O)[O-])cc2)n2ccnc2)ccc1O (stereo not drawn),,DPPH scavenging,,50 µg/mL,,inhibition,61.4%
Oc1ccc(Br)cc1C=NCCN1CCOCC1,,DPPH scavenging,absorbance,80 µM,,inhibition,17.4%
